According to ChEMBL document CHEMBL1127435 (J Med Chem, 1994):
pKi: −log10 of the molar value. Where “and” joins values, the source holds several entries; their conditions need not be identical. Equal entries are not always repeated.

Experiments:
[1] = biological target: T1, D(2) dopamine receptor (Homo sapiens, UniProt P14416); experiment: Affinity was evaluated by inhibition of [3H]spiperone binding to COS cells transfected with human dopamine D-2(long) receptor; format: cell-based
How it was run: (§1)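 Membranes from COS-7 cells transfected with human D-4 or D-2(long) receptor; [3H]spiperone binding inhibited in presence of sodium chloride. Ki averaged from two experiments.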

[2] = Ratio between Ki values of D2 and S-2A receptors
[3] = biological target: T2, D(4) dopamine receptor (Homo sapiens, UniProt P21917); experiment: Affinity was evaluated by inhibition of [3H]-spiperone binding to COS cells transfected with human dopamine D-4 receptor; format: cell-based; how it was run: as §1
T2 sequence (P21917 whole entry): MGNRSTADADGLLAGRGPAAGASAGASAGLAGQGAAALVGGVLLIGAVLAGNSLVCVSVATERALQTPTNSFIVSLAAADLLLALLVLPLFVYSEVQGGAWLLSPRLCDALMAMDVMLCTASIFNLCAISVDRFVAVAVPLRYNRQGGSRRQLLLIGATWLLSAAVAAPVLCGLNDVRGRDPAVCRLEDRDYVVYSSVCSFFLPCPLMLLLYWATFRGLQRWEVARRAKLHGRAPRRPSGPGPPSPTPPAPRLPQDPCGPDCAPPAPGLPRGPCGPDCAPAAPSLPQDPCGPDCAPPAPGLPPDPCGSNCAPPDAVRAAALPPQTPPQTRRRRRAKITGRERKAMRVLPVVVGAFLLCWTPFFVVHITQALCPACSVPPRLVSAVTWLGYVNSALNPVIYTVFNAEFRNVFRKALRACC

[4] = biological target: T3, 5-hydroxytryptamine receptor 2A (Rattus norvegicus, UniProt P14842); experiment: Affinity was evaluated by inhibition of [125I]LSD binding to NIH 3T3 cells transfected with cloned rat 5-hydroxytryptamine 2A receptor; format: cell-based, NIH3T3
How it was run: (§2)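 Membranes from confluent GF-6 and P0 cell monolayers, homogenized in ice-cold 0.32 M sucrose, spun at 44 000g, stored at -80°C in 50 mM Tris-HCl pH 7.6. Triplicate tubes held 5 nM [125I]LSD (stock), test compound at 10^-9 to 10^-5 M final and 1–5 μg protein. Nonspecific binding was defined with 10 μM mesulergine.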

[5] = biological target: T4, Serotonin 3 (5-HT3) receptor (Rattus norvegicus, UniProt P35563+Q9JJ16); experiment: Affinity was evaluated by inhibition of [3H]GR-65630 binding to NG108-15 cell transfected with cloned rat 5-hydroxytryptamine 3 receptor; format: cell-based
T4 sequence (P35563 whole entry): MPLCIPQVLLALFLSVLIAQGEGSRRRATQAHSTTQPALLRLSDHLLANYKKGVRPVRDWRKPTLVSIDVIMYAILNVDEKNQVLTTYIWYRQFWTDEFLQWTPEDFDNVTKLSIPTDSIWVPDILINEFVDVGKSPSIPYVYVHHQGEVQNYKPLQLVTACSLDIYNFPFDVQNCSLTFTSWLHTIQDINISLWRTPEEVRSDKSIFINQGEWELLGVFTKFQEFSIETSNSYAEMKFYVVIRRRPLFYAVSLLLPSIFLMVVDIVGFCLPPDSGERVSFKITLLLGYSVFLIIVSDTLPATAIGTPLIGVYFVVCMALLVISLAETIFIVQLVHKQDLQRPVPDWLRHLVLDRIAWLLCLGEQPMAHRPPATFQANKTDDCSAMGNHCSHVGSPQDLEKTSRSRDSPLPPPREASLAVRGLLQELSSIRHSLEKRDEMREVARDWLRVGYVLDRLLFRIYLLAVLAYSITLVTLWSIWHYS
T4 sequence (Q9JJ16 whole entry): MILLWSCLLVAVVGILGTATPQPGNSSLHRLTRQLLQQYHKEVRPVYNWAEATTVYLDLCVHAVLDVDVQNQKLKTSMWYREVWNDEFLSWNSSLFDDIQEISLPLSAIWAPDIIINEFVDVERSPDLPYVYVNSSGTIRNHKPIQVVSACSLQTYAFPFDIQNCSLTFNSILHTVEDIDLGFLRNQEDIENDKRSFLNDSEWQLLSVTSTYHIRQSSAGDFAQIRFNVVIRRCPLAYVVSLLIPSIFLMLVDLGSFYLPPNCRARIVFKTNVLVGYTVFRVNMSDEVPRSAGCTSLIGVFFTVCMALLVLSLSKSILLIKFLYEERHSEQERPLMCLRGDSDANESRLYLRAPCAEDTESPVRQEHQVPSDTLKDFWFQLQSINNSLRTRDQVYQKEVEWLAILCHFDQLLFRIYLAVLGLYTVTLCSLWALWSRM

[6] = Ratio between Ki values of D2 and S-3 receptors
[7] = biological target: T5, 5-hydroxytryptamine receptor 2C (Rattus norvegicus, UniProt P08909); experiment: Affinity was evaluated by inhibition of [125I]LSD binding to NIH 3T3 cells transfected with cloned rat 5-hydroxytryptamine 2C receptor; format: cell-based, NIH3T3; how it was run: as §2
T5 sequence (P08909 whole entry): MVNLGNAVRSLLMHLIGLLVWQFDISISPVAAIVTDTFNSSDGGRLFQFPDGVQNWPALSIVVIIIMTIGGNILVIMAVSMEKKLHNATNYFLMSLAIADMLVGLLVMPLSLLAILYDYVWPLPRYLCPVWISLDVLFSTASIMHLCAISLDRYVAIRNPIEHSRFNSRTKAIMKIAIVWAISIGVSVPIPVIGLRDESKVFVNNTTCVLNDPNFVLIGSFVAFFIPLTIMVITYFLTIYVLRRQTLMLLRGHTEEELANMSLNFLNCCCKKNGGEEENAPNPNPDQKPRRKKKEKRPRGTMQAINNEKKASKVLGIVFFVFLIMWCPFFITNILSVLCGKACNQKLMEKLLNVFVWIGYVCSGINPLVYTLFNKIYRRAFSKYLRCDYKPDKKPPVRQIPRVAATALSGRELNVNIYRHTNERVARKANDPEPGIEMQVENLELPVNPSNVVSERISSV

[8] = biological target: D(1A) dopamine receptor (Rattus norvegicus, UniProt P18901); experiment: Affinity was evaluated as inhibition constant for dopamine receptor D1 using [3H]-SCH- 23390 as radioligand
[9] = biological target: T5, 5-hydroxytryptamine receptor 2C; experiment: Affinity was evaluated as inhibition constant for serotonin 5-hydroxytryptamine 2C receptor
[10] = biological target: T2, D(4) dopamine receptor; experiment: Affinity was evaluated as inhibition constant for dopamine D-4 receptor
[11] = biological target: T1, D(2) dopamine receptor; experiment: Affinity was evaluated as inhibition constant for dopamine D-2 receptor
[12] = biological target: T3, 5-hydroxytryptamine receptor 2A; experiment: Affinity was evaluated as inhibition constant for serotonin 5-hydroxytryptamine 2A receptor
[13] = biological target: T4, Serotonin 3 (5-HT3) receptor; experiment: Affinity was evaluated as inhibition constant for serotonin 5-hydroxytryptamine 3 receptor; format: protein-complex assay

Chain of D(1A) dopamine receptor (P18901 whole entry): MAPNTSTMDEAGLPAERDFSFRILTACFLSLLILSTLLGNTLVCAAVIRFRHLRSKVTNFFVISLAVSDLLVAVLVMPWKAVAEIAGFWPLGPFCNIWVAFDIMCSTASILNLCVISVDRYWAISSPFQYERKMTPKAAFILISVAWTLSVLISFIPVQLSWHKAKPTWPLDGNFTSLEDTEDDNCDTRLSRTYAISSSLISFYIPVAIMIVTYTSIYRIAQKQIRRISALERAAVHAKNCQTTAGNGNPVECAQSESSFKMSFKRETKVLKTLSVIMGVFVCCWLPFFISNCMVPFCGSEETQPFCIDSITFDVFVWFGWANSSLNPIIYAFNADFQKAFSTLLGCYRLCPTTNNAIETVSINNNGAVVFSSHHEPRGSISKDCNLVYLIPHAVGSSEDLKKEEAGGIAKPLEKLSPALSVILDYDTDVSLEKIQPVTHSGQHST
T1 sequence (P14416 whole entry): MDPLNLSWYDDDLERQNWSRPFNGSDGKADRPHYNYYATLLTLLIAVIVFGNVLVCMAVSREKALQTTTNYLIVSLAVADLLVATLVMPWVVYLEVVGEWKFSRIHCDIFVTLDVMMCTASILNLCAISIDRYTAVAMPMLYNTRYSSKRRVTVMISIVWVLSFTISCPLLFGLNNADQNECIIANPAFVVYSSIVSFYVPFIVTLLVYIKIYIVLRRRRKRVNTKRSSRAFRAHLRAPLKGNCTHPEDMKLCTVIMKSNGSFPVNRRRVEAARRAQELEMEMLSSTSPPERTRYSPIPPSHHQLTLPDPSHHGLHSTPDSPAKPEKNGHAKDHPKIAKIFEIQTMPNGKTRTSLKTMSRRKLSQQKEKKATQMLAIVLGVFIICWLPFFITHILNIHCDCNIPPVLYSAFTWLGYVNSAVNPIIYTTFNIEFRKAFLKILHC
T3 sequence (P14842 whole entry): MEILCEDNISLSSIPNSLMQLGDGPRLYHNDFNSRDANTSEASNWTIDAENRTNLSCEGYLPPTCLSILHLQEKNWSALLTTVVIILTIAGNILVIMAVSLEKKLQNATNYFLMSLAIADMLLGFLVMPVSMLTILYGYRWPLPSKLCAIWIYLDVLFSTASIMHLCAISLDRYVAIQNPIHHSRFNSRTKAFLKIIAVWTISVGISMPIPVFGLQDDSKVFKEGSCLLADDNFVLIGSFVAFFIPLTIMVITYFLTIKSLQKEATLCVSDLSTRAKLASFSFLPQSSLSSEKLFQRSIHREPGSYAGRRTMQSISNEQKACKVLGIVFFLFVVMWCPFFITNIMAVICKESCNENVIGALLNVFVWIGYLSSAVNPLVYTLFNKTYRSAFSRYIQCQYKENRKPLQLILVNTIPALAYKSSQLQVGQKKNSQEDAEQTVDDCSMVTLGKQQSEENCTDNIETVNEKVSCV

Structure (SMILES)	pKi [1]	Ratio [2]	pKi [3]	pKi [4]	pKi [5]	Ratio [6]	pKi [7]	pKi [8]	pKi [9]	pKi [10]	pKi [11]	pKi [12]	pKi [13]
CN1CCN(C2=Cc3ccccc3Oc3ccccc32)CC1	7.68	5	8.70	8.40	7.39	0.51	8.22						
CC1c2ccccc2C=C(N2CCN(C)CC2)c2ccccc21 (stereo not given)			7.92	7.33			7.44	7.80					
CN1CCN(C2=Nc3cc(Cl)ccc3Oc3ccccc32)CC1 [ISOLOXAPINE]			7.64	7.96	7.41		7.72						
C/C=C1/c2ccccc2C=C(N2CCN(C)CC2)c2ccccc21	6.14	7.4	6.52	7.01	7.46	21	6.96	7.17					
CC1CCN(C2=Cc3cc(Cl)ccc3Cc3ccccc32)CC1		< 1				< 1			< 6.00	6.00	5.85	< 6.00	< 6.00
CN1CCC(C2=Cc3cc(Cl)ccc3Cc3ccccc32)CC1		200				14			8.52	5.57	6.25	8.52	7.39
CN1CCN(C2=Nc3ccccc3Nc3ccc(Cl)cc32)CC1 [ISOCLOZAPINE]								7.85		7.80			7.66
CC(C)=C1c2ccccc2C=C(C2=CCN(C)CC2)c2ccccc21									5.48 and 6.08 and 5.82		6.28 and 6.10 and 6.24	5.66 and 6.08 and 5.92	
CN1CCN(C2=Nc3ccccc3Nc3ccccc32)CC1								6.70	7.08	6.38	5.60		
CC1c2ccccc2C=C(C2=CCN(C)CC2)c2ccccc21 (racemic)		9.4							7.05	6.49	6.17	7.14	
CN1CCN(C2=Cc3ccccc3Oc3ccc(Cl)cc32)CC1	8.60	0.8	9.27	8.52	7.08	0.03	8.52						
C=C1c2ccccc2C=C(N2CCN(C)CC2)c2ccccc21	7.24	5.2	7.33	7.96	7.51	1.8	7.74	8.33					
CN1CCN(C2=Cc3ccccc3Cc3ccc(Cl)cc32)CC1				8.70	7.31		8.22						
CN1CCN(C2=Nc3ccccc3Oc3ccc(Cl)cc32)CC1 [LOXAPINE]			8.31										
CC(C)=C1c2ccc(Cl)cc2C=C(N2CCN(C)CC2)c2ccccc21	6.16	3	6.03	6.64	7.00	6.9	6.43	7.01					
CN1CCN(C2=Cc3cc(Cl)ccc3Cc3ccccc32)CC1			5.54	8.52	6.92		8.15						
C[C@@H]1c2ccccc2C=C(C2=CCN(C)CC2)c2ccccc21		8.6							7.15	6.72	6.19	7.13	
CN1CCN(C2=Nc3cc(Cl)ccc3N(C)c3ccccc32)CC1		7.9				28			7.13	6.92	5.96	6.85	7.40
CN1CCN(C2=Cc3cc(Cl)ccc3Oc3ccccc32)CC1	8.06	3	9.05	8.52	7.24	0.15	8.22						
C[C@H]1c2ccccc2C=C(C2=CCN(C)CC2)c2ccccc21		3.7							6.60	6.40	6.14	6.70	
CC(C)=C1c2ccccc2C=C(N2CCN(C)CC2)c2ccccc21	6.54	1.2	5.57	6.60	7.09	3.6	6.41	6.92					
C=C1c2ccccc2C=C(C2=CCN(C)CC2)c2ccccc21		8.3							7.46	6.48	6.60	7.52	
